Only some compounds are listed: those with a hit (about 2.1% of all), similar ones and a draw of the others.
EBI2 antag – antagonists of human EBI2 receptor | 0.81% of 360,000 active | inhibition, % at 5 µM | P32249 | EBI2 beta-arrestin recruitment, luminescence, 7a,25-OHC stimulated; in the data active = inhibition above about 38%;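 note: enzyme fragment complementation signal reports receptor beta-arrestin coupling in cells; 0% = agonist plus DMSO wells and 100% = wells without agonist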
Target sequence (P32249 whole entry, looked up, the tested form may be a part): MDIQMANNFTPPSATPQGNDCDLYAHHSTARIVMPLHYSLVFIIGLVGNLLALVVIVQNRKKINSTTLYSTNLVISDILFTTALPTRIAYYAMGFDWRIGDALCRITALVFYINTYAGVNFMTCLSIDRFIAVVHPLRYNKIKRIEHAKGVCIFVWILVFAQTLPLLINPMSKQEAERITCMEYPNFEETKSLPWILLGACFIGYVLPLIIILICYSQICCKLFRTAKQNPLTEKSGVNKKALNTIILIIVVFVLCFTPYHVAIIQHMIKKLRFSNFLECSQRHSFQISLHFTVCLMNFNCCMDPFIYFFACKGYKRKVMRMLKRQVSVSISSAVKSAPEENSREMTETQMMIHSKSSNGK
m5-HT2A agonist – mouse HTR2A agonism via beta-arrestin recruitment | 0.66% of 360,000 active | activation, % at 7.6 µM | CHO-K1 mHTR2A beta-arrestin complementation, luminescence; percent of 30 µM serotonin response | P35363;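 active = activation above a run cutoff, the mean activation of all tested compounds plus 3 SD, cut at about 14% in these data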;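 note: 0% = plate median of compound wells and 100% = 30 µM serotonin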
CCR6 antagonist – blocks CCL20-driven beta-arrestin recruitment at human CCR6. CHO-K1 CCR6 PathHunter beta-arrestin, luminescence, CCL20-stimulated. inhibition, % at 20 µM. 0.49% of 340,000 active. AID 493098;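 active = compounds whose inhibition of the agonist-driven luminescence signal at 20 µM reaches about 50%, limit read from the data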;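 note: cells stimulated with CCL20 at 14 nM final; plate controls were DMSO with CCL20 for no effect and DMSO without agonist for full effect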
APJ antagonist – blocks the human apelin receptor APJ; P35414; inhibition, % at 20 µM; CHO-K1 APJ beta-arrestin complementation, luminescence; 0.32% of 330,000 active;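 active = inhibition above about 40% at 20 µM, limit read from the data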;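 note: cells challenged with 10 nM apelin-13 agonist together with compound; plate controls were apelin-13 plus DMSO wells for no effect and DMSO wells lacking apelin-13 for full effect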
APJ ag – activates the human apelin receptor APJ; CHO-K1 APJ PathHunter beta-arrestin, luminescence; 0% DMSO wells, 100% apelin; activation, % at 20 µM; 0.11% of 330,000 active; AID 2520;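 active = activation more than six SD over the plate average, tested at 20 µM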;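 note: 0% = DMSO alone and 100% = apelin-13 at 10 nM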
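Assay system: CHO-K1 APJ beta-arrestin complementation cell line / Compound: single test compound dose, 20 µM final, 1% DMSO / Times: overnight seeding, 90 min compound at 25 °C, 1 h detection / Technique: beta-gal luminescence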
CXCR6 inh – inhibitors of human CXCR6 receptor. O00574. CHO-K1 PathHunter CXCR6 beta-arrestin, luminescence. inhibition, % at 20 µM. 0.36% of 360,000 active. AID 602244; in the data active = inhibition above about 34%, passing the limit was not always enough;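 note: antagonist mode with CXCL16 agonist at 10 nM final; 0% = 10 nM CXCL16 with DMSO and 100% = unstimulated wells without agonist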
An asterisk follows results filed as active; · = no result given; ! = repeats disagree.

SMILES	EBI2 antag	m5-HT2A agonist	CCR6 antagonist	APJ antagonist	APJ ag	CXCR6 inh
ON1C2CCCCC2N(O)C1c1ccccc1 (stereo not drawn)	-1	2	67*	33	-15	34
COC(=O)C1=C(c2ccccc2OCc2ccccc2)C[C@@H]2CC[C@H]1N2C(=O)NCCOc1ccc(OC)cc1	51*	2	14	2	-4	15
N/C(=N/[N+](=O)[O-])N1CCN(C(=O)c2ccc(Cl)cc2)CC1	9	-3	0	4	-1	1
CCC1(CC)C(=O)NC(=O)N(c2ccccc2)C1=O	1	-3	-3	·	·	-1
Brc1ccc(C2N3CCCN23)cc1 (stereo not drawn)	-11	1	1	11	1	2
CCOC(=O)[C@]12Cc3cc(Cl)ccc3[C@H]1N(C1CCCCC1)C(=O)c1ccccc12	76*	3	·	·	·	21
Cc1ccc(/C=C2\C(=O)NC(=S)N(c3ccccc3F)C2=O)s1	11	-4	96*	·	·	40*
COc1ccc2c(c1)c(C(=O)O)c(C)n2C(C)C	8	-3	-11	10	-1	2
CN(C)c1ccc(/C=C/c2cc[n+](C)c3ccccc23)cc1	4	-12	54*!	·	·	36
CCN(CC)c1ccc(/C=C/[N+](=O)[O-])cc1	0	-6	44	35	2	40*
CC(C)C[C@H]1C(=O)N2CCCC2[C@]2(O)O[C@](NC(=O)[C@@H]3C=C4c5cccc6[nH]cc(c56)CC4N(C)C3)(C(C)C)C(=O)N12 (stereo partly drawn)	2	30*	9	6	15	2
O=C(Cc1ccccc1)N1CCN(Cc2ccc(Cl)cc2)CC1	14	1	-1	·	·	5
CCOc1ccc(CNCCc2ccc3c(c2)OCO3)cc1	-4	4	5	-7	-1	-9
COc1ccc(O)c2c(=O)c3c(OC)cc4c(c3oc12)C1C=COC1O4 (stereo not drawn)	53*	2	10	17	-2	-1
Cc1ccc(N2C(=O)NC(=O)/C(=C/C=C/c3ccco3)C2=O)cc1	45*	-2	53*	-38	3	36
c1ccc(-c2nnc(C3CC(c4cccnc4)=NO3)o2)cc1 (stereo not drawn)	-16	3	4	20	-2	-2
O=C1NC(=O)N(c2ccccc2)C(=O)/C1=C\C=C\c1ccccc1	16	1	33	0	6	53*
O=[N+]([O-])c1ccc(N2CCCC2)cc1N/N=C1\CN2CCC1CC2	-9	-5	20	8	-4	5
CCCn1c(C)c(C(=O)c2cccc3ccccc23)c2ccccc21	19	0	25	0	-5	5
CCOC(=O)C1=C(N)Oc2cc(C)oc(=O)c2C12C(=O)N1c3c(cccc32)C(C)CC1(C)C (stereo not drawn)	-6	3	2	18	2	-5
O=C(c1cc2c(s1)-c1ccccc1OC2)N1CCC2(CC1)OCCO2	88*	-1	8	-6	-5	0
O=C(CN1CCCCC1)c1cccc(Br)c1	2	-3	68*	-12	-6	28
CCOC(=O)[C@]12Cc3cc(C)ccc3[C@H]1N(C1CCCCC1)C(=O)c1cc(OC)ccc12	76*	3	·	·	·	26
CC1=CC2/C=C(\C)CCC(O)C(O)/C=C/C(=O)C23C(=O)NC(CC(C)C)C3C1C (stereo not drawn)	47*	-7	33	19	-1	29
CCn1nc(-c2cccs2)nc2c(=O)n(C)c(=O)nc1-2	26	6	100*	·	·	13
SMILES	EBI2 antag	m5-HT2A agonist	CCR6 antagonist	APJ antagonist	APJ ag	CXCR6 inh
CC[n+]1c(/C=C/C=C/c2ccc(N(C)C)cc2)sc2ccccc21	13	-8	70*	35	-4	53*
Cc1ccc(N2C(=O)NC(=O)/C(=C/c3cnn(-c4ccc(C)cc4)c3)C2=O)cc1	43	0	49	12	0	43*
COC(=O)C12OCC34C(CC5C(C)=C(O)C(=O)CC5(C)C3C(O)C1O)OC(=O)C(OC(=O)/C=C(\C)C(C)C)C24 (stereo not drawn)	9	2	4	·	·	-7
NCCc1c[nH]c2ccccc12	6	10	3	-33	-3	-9
O=[N+]([O-])c1cccnc1N1CCCNCC1	1	32*	0	-23	-5	2
CCCCNS(=O)(=O)c1ccc(OCC(=O)N2CCN(Cc3ccc4c(c3)OCO4)CC2)cc1	-7	4	-1	-2	4	-12
CC(C)[C@H]1C(=O)N2CCC[C@H]2[C@]2(O)O[C@](NC(=O)[C@@H]3C=C4c5cccc6[nH]cc(c56)C[C@H]4N(C)C3)(C(C)C)C(=O)N12	5	49*	5	6	16	-5
Cc1ccsc1CNCCc1ccc(F)cc1	-3	7	7	13	0	2
COc1ccc(C(=O)Cn2c(NCCCl)nc3ccccc32)cc1	-4	-2	0	-5	-2	-1
CN1CCCC(C(O)(c2ccccc2)c2ccccc2)C1 (stereo not drawn)	-2	1	9	19	2	-11
COc1ccc(N2C(=O)/C(=C/c3cccs3)C(=O)NC2=S)cc1	-2	4	48	9	-1	-8
COc1cc(/C=C/[N+](=O)[O-])ccc1O	-26	-14	56*	-15	1	28
COc1cc(/C=C(/C)[N+](=O)[O-])ccc1OCc1ccccc1Cl	72*	-6	61*	28	5	50*
Cc1cc(Cl)nc(N)n1	4	5	-1	-2	5	-4
C=CCCC[C@@H]1OC(=O)CNC(=O)C([C@@H](C)CC)NC(=O)[C@@H]2CCCN2C(=O)C([C@@H](C)CC)OC(=O)[C@H](Cc2ccccc2)N(C)C(=O)[C@H](C(C)C)NC(=O)C1(C)C (stereo partly drawn)	9	0	·	·	·	28
O=[N+]([O-])/C=C/c1c(Cl)cccc1Cl	-24	1	105*	·	·	100*
COc1ccc(C(=O)N/N=C/C23CC[C@@H](O)CC2(O)CC[C@@H]2[C@@H]3CCC3(C)C(C4=CC(=O)OC4)CCC23O)cc1 (stereo partly drawn)	-7	-1	3	6	-3	1
C=CCN1C(=O)NC(=O)/C(=C\c2ccc(-c3ccccc3[N+](=O)[O-])o2)C1=O	8	0	21	-1	-3	15
Cc1ccccc1-n1c(/C=C/c2ccccn2)nc2ccccc2c1=O	5	-4	13	-13	-3	8

Screening results deposited in PubChem BioAssay by several laboratories.
